Results from different studies.
Each line is one published result; the experiments were not run side by side.
Medium: plasma

Compound	species	route	dose	notes	Tmax [h]
Cn1cc(Nc2nc(N)nc(-c3cccc(-n4ccc5cc(C6CC6)cc(F)c5c4=O)c3CO)n2)cn1	human	oral	900 mg	single dose, fasted, suspension	4
COc1ccc([C@@H](O)c2cc(-c3ncnc4cc(N5CCOCC5)ccc34)c(F)cc2Cl)nn1	human	oral	250 mg	single dose, patients	1.03
NC(=S)NN=Cc1ncccc1N	human	oral	100 mg	–	0.9
CC(C)n1c(Nc2cccnc2)nc2cnc(Nc3ccc(N4CCN(C)CC4)cc3)nc21	male human	oral	100 mg	single dose, healthy volunteers	1.5
CNC(=O)n1ccc2cc(Oc3ccnc(NC(=O)c4ccc(C5CCN(CCO)CC5)cc4)c3)c(OCCOC)cc21	human	oral	35 mg	single dose, healthy volunteers	2
CN1CC[C@@H](c2c(O)cc(O)c3c(=O)cc(-c4ccc(C(F)(F)F)cc4Cl)oc23)[C@@H]1CO	human	oral	200 mg	patients	5.2
NS(=O)(=O)OC[C@@H]1C[C@@H](n2ccc3c(N[C@H]4CCc5ccccc54)ncnc32)C[C@@H]1O	human	intravenous	20 mg/m²	patients	1.03
Cl.[2H]C([2H])([2H])CC(=O)c1cnc(NC(=O)C2CC2)cc1Nc1cccc(-c2ncn(C([2H])([2H])[2H])n2)c1OC	human	oral	10 mg	multiple doses, once daily, fasted	1.6
Cc1ccc(C(=O)Nc2ccc(CN3CCN(C)CC3)c(C(F)(F)F)c2)cc1C#Cc1cnc2[nH]ncc2c1	human	oral	20 mg	healthy volunteers	8
